One assay has as its target Glutamate NMDA receptor. Put plainly: Binding affinity towards NMDA receptor to displace [3H]-L-689,560 from rat cortical membranes.
As usually defined, the IC50 is the midpoint of a concentration-inhibition curve. A higher IC50 goes with weaker potency. The compound `CC(=O)c1c(O)nc2cc(Cl)ccc2c1O` registered an IC50 greater than 100 µM.
The same measure, in the same setting: next, `O=C(c1c(O)nc2cc(Cl)ccc2c1O)C1CCCCC1`: greater than 100 µM; `O=C1Nc2cc(Cl)ccc2C(=O)C1C(=O)c1ccccc1` (stereo not drawn): 3.16 µM.
On the same count and under the same terms, as for `O=C(c1c(O)nc2cc(Cl)ccc2c1O)N(O)CCc1ccccc1`, the figure is 9.3 µM; as for `O=C(OCCCc1cccc(O)c1)c1c(O)nc2cc(Cl)ccc2c1O`, 2.64 µM.
In turn, `CONC(=O)c1c(O)nc2cc(Cl)ccc2c1O` showed an IC50 of 3.09 µM.
Turning to `O=C(NO)c1c(O)nc2cc(Cl)ccc2c1O`, the IC50 was 6.32 µM.
Still for that read-out and setting: as for `O=C(OCCc1c[nH]c2ccccc12)c1c(O)nc2cc(Cl)ccc2c1O`, the figure is 0.43 µM; as for `CON(C)C(=O)c1c(O)nc2cc(Cl)ccc2c1O`, 47.1 µM.
Same read-out and setting: next, `C=CCOC(=O)c1c(O)c2ccc(Cl)cc2[nH]c1=O`: 6.42 µM.
`CCCOC(=O)c1c(O)nc2cc(Cl)ccc2c1O`: the IC50 was greater than 100 µM.
In turn, `CCOC(=O)C1C(=O)Nc2cc(Cl)ccc2C1=O` (stereo not drawn) gave an IC50 of 16.7 µM.
Regarding `CCOC(=O)c1c(O)nc2cc(C(F)(F)F)ccc2c1O`, the IC50 was found to be 12.3 µM.
On the same count and under the same terms, as for `O=C1CS(=O)(=O)c2ccc(Cl)cc2N1`, the figure is greater than 100 µM; as for `O=C(OCCCCc1cccc(O)c1)c1c(O)nc2cc(Cl)ccc2c1O`, 2.62 µM; as for `COC(=O)C1C(=O)Nc2cc(Cl)ccc21` (stereo not drawn), greater than 100 µM.
Consider `CCOC(=O)C1Oc2ccc(Cl)cc2NC1=O` (stereo not drawn), for which the IC50 was greater than 100 µM.
The same measure, in the same setting: as for `O=C(OCC#Cc1cccc(O)c1)c1c(O)c2ccc(Cl)cc2[nH]c1=O`, the figure is 0.17 µM; as for `COC(=O)C1C(=O)Nc2cc(Cl)ccc2S1(=O)=O` (stereo not drawn), 13.6 µM; as for `CCOC(=O)c1c(O)nc2cccc(C)c2c1O`, greater than 1000 µM.
Compound `O=C(Cc1ccccc1)c1c(O)c2ccc(Cl)cc2[nH]c1=O` showed an IC50 of 0.93 µM.
Still for that read-out and setting: next, `O=C(NCCc1ccc(O)cc1)c1c(O)nc2cc(Cl)ccc2c1O`: greater than 100 µM; `O=C1CC(=O)c2ccc(Cl)cc2N1`: greater than 100 µM; `O=C(OCc1cccc(O)c1)c1c(O)nc2cc(Cl)ccc2c1O`: 6.13 µM.
For `O=C(Cc1cccs1)c1c(O)nc2cc(Cl)ccc2c1O`, the IC50 is 1.07 µM.
Same read-out and setting: as for `COC(=O)c1c(O)c2ccc(Cl)cc2[nH]c1=O`, the figure is 6.4 µM; as for `CCOC(=O)c1c(O)nc2ccc(Cl)cc2c1O`, greater than 100 µM.
Still for that read-out and setting: as for `O=C(OCCc1cccs1)c1c(O)nc2cc(Cl)ccc2c1O`, the figure is 3 µM; as for `O=C(OCCc1cccc(O)c1)c1c(O)nc2cc(Cl)ccc2c1O`, 1.82 µM.
On the same count and under the same terms, next, `CCOC(=O)c1c(O)nc2c(C)cccc2c1O`: greater than 100 µM; `NC(=O)c1c(O)nc2cc(Cl)ccc2c1O`: greater than 100 µM; `O=C(OCCc1ccc(O)cc1)c1c(O)nc2cc(Cl)ccc2c1O`: 2.93 µM.
With `O=C(c1ccsc1)c1c(O)nc2cc(Cl)ccc2c1O`, the IC50 was 1.97 µM.
The same measure, in the same setting: as for `O=C(c1ccco1)c1c(O)nc2cc(Cl)ccc2c1O`, the figure is 2.39 µM.
In turn, `CCOC(=O)c1c(O)nc2cc(C#N)ccc2c1O` had an IC50 of 26 µM.
In turn, `O=C(CCc1ccccc1)c1c(O)nc2cc(Cl)ccc2c1O` had an IC50 greater than 100 µM.
The compound `CCOC(=O)c1c(O)nc2cc([N+](=O)[O-])c([N+](=O)[O-])cc2c1O` registered an IC50 of 10.5 µM.
As to `COc1cccc(C#CCOC(=O)c2c(O)nc3cc(Cl)ccc3c2O)c1`, the IC50 worked out at 0.27 µM.
The compound `O=C(c1cccnc1)c1c(O)nc2cc(Cl)ccc2c1O` gave an IC50 of 6.85 µM.
In turn, `O=C(SCCc1ccccc1)c1c(O)nc2cc(Cl)ccc2c1O` gave an IC50 greater than 10 µM.
`O=C(OCCc1ccccc1O)c1c(O)nc2cc(Cl)ccc2c1O`: the IC50 came out at 7.12 µM.
On the same count and under the same terms, as for `CCOC(=O)c1c(O)nc2ccccc2c1O`, the figure is greater than 100 µM; as for `C#CCOC(=O)c1c(O)nc2cc(Cl)ccc2c1O`, 9 µM.
The same measure, in the same setting: next, `O=C(NOCc1ccccc1)c1c(O)nc2cc(Cl)ccc2c1O`: greater than 100 µM; `CN(Cc1ccccc1)C(=O)c1c(O)nc2cc(Cl)ccc2c1O`: greater than 100 µM; `O=C(OCCc1ccccn1)c1c(O)nc2cc(Cl)ccc2c1O`: 27.5 µM.
Still for that read-out and setting: next, `CCOC(=O)c1c(O)c2ccc([N+](=O)[O-])cc2[nH]c1=O`: 25.4 µM.

For another assay, the species on record is Rattus norvegicus. Put plainly: Antagonistic activity against NMDA-induced response in rat cortical slice. Format: functional. The gist of the method: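 Rat cortical slices were challenged with NMDA, with and without antagonist. Apparent Kb was calculated from the rightward shift of the NMDA concentration-response curve. Values are means of at least three experiments, with maximum variance (geometric mean) of 15%.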
One may read the Kb as the affinity of an antagonist, worked out from how it opposes an agonist. A higher Kb goes with a less potent antagonist. `O=C(c1c(O)nc2cc(Cl)ccc2c1O)C1CC1`: the Kb came to 3.39 µM.
Same read-out and setting: as for `CCOC(=O)C1C(=O)Nc2cc(Cl)ccc2C1=O` (stereo not drawn), the figure is 65.4 µM; as for `COC(=O)C1C(=O)Nc2cc(Cl)ccc21` (stereo not drawn), 441 µM; as for `O=C(Cc1ccccc1)c1c(O)c2ccc(Cl)cc2[nH]c1=O`, 3.92 µM.

For another assay, the system named is Mus musculus. Put plainly: Effective dose of compound required to protect audiogenic seizure in DBA/2 mice administered ip. The format is functional. The gist of the method: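 DBA/2 mice received compound intraperitoneally 30 min before audiogenic seizure induction. Protection was reported as an ED50 or as number protected/number tested at a single dose.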
By ED50 is commonly meant the midpoint of the dose-response relation. A low value points to an effect at a small dose. Compound `O=C(c1c(O)nc2cc(Cl)ccc2c1O)C1CC1` returned an ED50 of 4.1 mg/kg.
On the same count and under the same terms, as for `O=C(Cc1ccccc1)c1c(O)c2ccc(Cl)cc2[nH]c1=O`, the figure is 31.6 mg/kg.

(Values after ChEMBL document CHEMBL1126880, “3-Acyl-4-hydroxyquinolin-2(1H)-ones. Systemically active anticonvulsants acting by antagonism at the glycine site of the N-methyl-D-aspartate receptor complex” (J Med Chem, 1993).)
